Data set [1] relates to Staphylococcus aureus. Put plainly: Antibacterial activity against methicillin-susceptible Staphylococcus aureus ATCC 25923 assessed as zone of inhibition at 30 ug after 18 hrs by disk diffusion method. The format is functional. As to conditions: ATCC 25923, 18 h, read-out: DIZ. In a few lines: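 Disks 6 mm in diameter; a 6 mm zone means no growth inhibition. The diameters of complete-inhibition zones are averaged over at least three independent experiments and reported with standard errors.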

Data set [2] relates to Staphylococcus aureus. The experiment in a line: Antibacterial activity against methicillin-resistant Staphylococcus aureus USA300 SF8300 assessed as zone of inhibition at 30 ug after 18 hrs by disk diffusion method. The format is functional. The note with it: USA300 SF8300, 18 h, read-out: DIZ. In a few lines:
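Disk diffusion on 6 mm paper disks, with methicillin-susceptible S. aureus ATCC 25923 as the control strain alongside MRSA USA300 SF8300. The read-out is the diameter of the complete inhibition zone, averaged over at least three independent experiments and reported with standard errors. A 6 mm zone means no growth inhibition.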

Data set [3] has as its system Staphylococcus aureus. The experiment in a line: Antibacterial activity against methicillin-susceptible Staphylococcus aureus ATCC 29213 assessed as growth inhibition after 18 to 20 hrs by microdilution assay. The format is functional. In a few lines: (§1)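 Broth microdilution gives both MIC and MBC. Each compound is serially 2-fold diluted starting from its stock concentration.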
(In general: Broth dilution looks for growth in wells or tubes with falling amounts of substance.)

In data set [4] the test system is Staphylococcus aureus. Put plainly: Antibacterial activity against methicillin-resistant Staphylococcus aureus USA300 SF8300 assessed as growth inhibition after 18 to 20 hrs by microdilution assay. The data set is classed as functional. In a few lines:
(§2)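 Broth microdilution to find MIC and MBC against MRSA USA300 SF8300. Each compound was serially 2-fold diluted starting from its stock concentration.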

The test system of data set [5] is A549. Put plainly: Cytotoxicity against human A549 cells assessed as reduction in cell viability after 24 to 48 hrs by Presto Blue assay. The data set is classed as cell-based.
The test system of data set [6] is HEK293. Put plainly: Cytotoxicity against human HEK293 cells assessed as reduction in cell viability after 24 to 48 hrs by […] assay.
For data set [7], the system named is A549. The experiment in a line: Cytotoxicity against human A549 cells assessed as change in cell morphology at 12.5 to 25 uM after 10 mins to 2 hrs by microscopic analysis. The format is cell-based. The note with it: a549, 25 µM.
For data set [8], the system named is HEK293. Put plainly: Cytotoxicity against human HEK293 cells assessed as change in cell morphology at 12.5 to 25 uM after 10 mins to 2 hrs by microscopic analysis. The data set is classed as cell-based. As to conditions: hek293, 25 µM.
In data set [9] the test system is Staphylococcus aureus. The experiment in a line: Effect on methicillin-susceptible Staphylococcus aureus RF122 growth at >= MIC after 2 hrs. The format is organism-based.
Data set [10] has as its system Staphylococcus aureus. The experiment in a line: Bactericidal activity against methicillin-susceptible Staphylococcus aureus ATCC 29213 after 18 to 20 hrs. The format is functional. In a few lines: as §1
The test system of data set [11] is Staphylococcus aureus. The experiment in a line: Bactericidal activity against methicillin-resistant Staphylococcus aureus USA300 SF8300 after 18 to 20 hrs. The data set is classed as functional. The essentials:
as §2

Data set [12] deals with Staphylococcus aureus. Put plainly: Antibacterial activity against methicillin-susceptible Staphylococcus aureus RF122 infected in A549 cells assessed as inhibition of bacterial invasion after 2 hrs.

≈ marks a conversion by molar mass, not a printed value.

The MIC is the lowest concentration that inhibits growth of the organism. What is called IC50 is the point on the concentration scale where inhibition reaches its midpoint. As a reminder, the MBC is the smallest concentration meeting the test's criterion for killing. For the molecule `CC(C)=CCc1c2c(c(O)c3c1O[C@@]14C(=C[C@H]5CC1C(C)(C)O[C@]4(C/C=C(/C)C(=O)N[C@H](C(=O)O)C(C)C)C5=O)C3=O)C=CC(C)(C)O2`, the zone of inhibition at 30 µg/disc came to 20 mm in the data set with Staphylococcus aureus [1] and 22.2 mm in the data set on Staphylococcus aureus [2]. Also, the MIC in the data set with Staphylococcus aureus [3] is 12.5 µM (≈ 8.25 µg/mL); in the data set with Staphylococcus aureus [4], 25 µM (≈ 16.5 µg/mL). In addition, the IC50 in the data set on A549 [5] worked out at 29.8 µM; with HEK293 [6] it was 21.8 µM. Besides, the Activity result in the data set with A549 [7], in the data set on HEK293 [8] and in the data set on Staphylococcus aureus [9] was “Non-toxic” throughout. For the same molecule, the MBC worked out at 12.5 µM (≈ 8.25 µg/mL) against Staphylococcus aureus [10] and 25 µM (≈ 16.5 µg/mL) with Staphylococcus aureus [11]. Moreover, the inhibition entry in the data set on Staphylococcus aureus [12] was “Dose-dependent effect”.

(Values after ChEMBL document CHEMBL3808328, “Caged xanthones: Potent inhibitors of global predominant MRSA USA300” (Bioorg Med Chem Lett, 2016).)
